Measured values from different studies.
Compare with care: the assays were run in different laboratories.
CDK4: Cyclin-dependent kinase 4 (CDK4, Homo sapiens, UniProt P11802)
FGFR3: Fibroblast growth factor receptor 3 (FGFR3, Homo sapiens, UniProt P22607)
HSD11B2: 11-beta-hydroxysteroid dehydrogenase type 2 (HSD11B2, Homo sapiens, UniProt P80365)

Structure (SMILES) | target | assay | conditions | quantity | result
COc1ncccc1-c1cnn2ccc(N3CCN(C(=O)OC(C)C)CC3)nc12 | Serine/threonine-protein kinase DCLK1 (DCLK1, Homo sapiens, UniProt O15075) | binding, competition with immobilised ligand | 1 µM | remaining binding | 99%
Nc1ncc(-c2nc(N3CCOCC3)nc(N3CCOCC3)n2)c(C(F)F)n1 | Ribosomal protein S6 kinase alpha-1, N-terminal kinase domain (RPS6KA1, Homo sapiens, UniProt Q15418) | binding, competition with immobilised ligand | 10 µM | remaining binding | 75%
CCOC(=O)[C@H]1Cc2c(cc([N+](=O)[O-])cc2[N+](=O)[O-])[C@H](O)[C@]12C(=O)Nc1ccc(Br)cc12 | CDK4 | cell-free assay, inhibitor, TR-FRET | 1 µM | inhibition | 34.1%
C#Cc1n[nH]c2c(-c3cn([C@@H](C)c4ccccn4)c(=O)[nH]c3=O)cc(F)cc12 | FGFR3 | enzyme activity, inhibitor | 0.1 µM | inhibition | 2.9%
CCOC(=O)[C@H]1Cc2c(cc([N+](=O)[O-])cc2[N+](=O)[O-])[C@H](O)[C@]12C(=O)Nc1cc(Br)ccc12 | CDK4 | cell-free assay, inhibitor, TR-FRET | 1 µM | inhibition | 32.9%
CN1CC[C@@]2(C)c3cc(OC(=O)Nc4ccccc4)ccc3N(C)[C@@H]12 | Muscarinic acetylcholine receptor M2 (CHRM2, Homo sapiens, UniProt P08172) | ligand displacement, radioligand | 10 µM | inhibition | 7.6%
CCCCCCC(C)(C)c1cc(O)c2c(c1)OC(C)(C)C1CCC(=O)CC21 (stereo not shown) | HSD11B2 | enzyme activity, inhibitor | 20 µM, lysate | inhibition | < 40%
Cc1nn(C)cc1-c1nc2c(N3CCN(Cc4ccc(Cl)cc4)CC3)c(Cl)cnc2[nH]1 | FGFR3 | binding, competition with immobilised ligand | 1 µM | remaining binding | 70%
Clc1cccc(-c2c[nH]c3nccc(N4CCOCC4)c23)c1 | Serine/threonine-protein kinase 3 (STK3, Homo sapiens, UniProt Q13188) | thermal stability, DSF | 20 µM | ΔTm | > 8 °C
C[C@]12CC[C@H]3[C@@H](CCC4=CC(=O)CC[C@@H]43)[C@@H]1CC[C@@H]2O | HSD11B2 | enzyme activity, inhibitor | 20 µM, lysate | inhibition | < 40%
